The text below walks through data of ChEMBL document CHEMBL1250457, “Elucidation of the topography of the thapsigargin binding site in the sarco-endoplasmic calcium ATPase” (Bioorg Med Chem, 2010).

Chain of Sarcoplasmic/endoplasmic reticulum calcium ATPase 1 (P04191 whole entry): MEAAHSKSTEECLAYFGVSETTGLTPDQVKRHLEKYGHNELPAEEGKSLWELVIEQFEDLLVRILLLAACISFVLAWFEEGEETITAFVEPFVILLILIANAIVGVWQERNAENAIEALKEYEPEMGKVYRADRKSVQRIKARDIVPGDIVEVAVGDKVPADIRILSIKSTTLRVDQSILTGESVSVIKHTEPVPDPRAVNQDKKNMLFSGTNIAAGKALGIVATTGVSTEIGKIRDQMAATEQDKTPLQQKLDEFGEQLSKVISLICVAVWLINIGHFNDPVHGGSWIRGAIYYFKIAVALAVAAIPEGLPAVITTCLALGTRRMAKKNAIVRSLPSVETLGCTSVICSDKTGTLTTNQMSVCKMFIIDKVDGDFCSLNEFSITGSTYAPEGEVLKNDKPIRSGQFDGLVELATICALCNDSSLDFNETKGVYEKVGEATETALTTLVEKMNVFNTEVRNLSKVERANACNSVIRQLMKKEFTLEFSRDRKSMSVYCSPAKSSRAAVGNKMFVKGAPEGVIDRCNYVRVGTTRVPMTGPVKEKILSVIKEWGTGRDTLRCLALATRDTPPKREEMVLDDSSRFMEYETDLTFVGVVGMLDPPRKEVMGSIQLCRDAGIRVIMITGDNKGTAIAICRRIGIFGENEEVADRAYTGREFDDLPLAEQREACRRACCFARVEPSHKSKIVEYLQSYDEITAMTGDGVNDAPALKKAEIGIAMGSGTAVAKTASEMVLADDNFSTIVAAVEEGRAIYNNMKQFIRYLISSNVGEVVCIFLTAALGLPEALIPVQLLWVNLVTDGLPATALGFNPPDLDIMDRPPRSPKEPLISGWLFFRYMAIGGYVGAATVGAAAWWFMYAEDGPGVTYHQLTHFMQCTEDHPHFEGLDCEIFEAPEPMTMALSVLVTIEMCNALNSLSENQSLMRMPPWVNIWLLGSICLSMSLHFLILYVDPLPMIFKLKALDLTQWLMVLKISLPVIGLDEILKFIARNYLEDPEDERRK

The experiment concerns the target Sarcoplasmic/endoplasmic reticulum calcium ATPase 1 (Oryctolagus cuniculus, UniProt P04191). Nature of the experiment: Inhibition of rabbit sarcoplasmic reticulum calcium ATPase by ATP regeneration assay. An outline of the steps:
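SERCA1a purified from rabbit skeletal muscle SR vesicles with low deoxycholate. Enzyme (1 mg/mL) pre-equilibrated 2.5–6 min with cumulatively added inhibitor (DMSO) in 1 mM EGTA, 1 mM Mg2+, 10 mM Tes pH 7.5, 100 mM KCl. Then diluted to 4 nM at 20 °C into NADH-coupled PK/LDH medium: 0.1 mM Ca2+, 1 mM Mg2+, 5 mM MgATP, 1 mM PEP, 0.15 mM NADH. Rate of A340 decrease.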
The term IC50 denotes the concentration needed to halve the response being measured. For the compound `C/C=C(/C)C(=O)O[C@H]1C(C)=C2[C@H]([C@@H]1OC(=O)CCCCCCC)[C@@](C)(O)C[C@H](OC(=O)CCC)[C@@]1(O)[C@H]2OC(=O)[C@@]1(C)O`, the IC50 was determined as 20 nM.
The result for `C/C=C(/C)C(=O)O[C@H]1C(C)=C2[C@H]([C@@H]1OC(=O)CCCCCCC)[C@@](C)(O)C[C@H](OC(=O)CCCCCCC)[C@@]1(O)[C@H]2OC(=O)[C@@]1(C)O` reads 20 nM.
Take `C/C=C(/C)C(=O)O[C@H]1C(C)=C2[C@H]([C@@H]1OC(=O)CCCCCCC)[C@@](C)(OC(=O)CCC)C[C@H](OC(=O)CCC)[C@@]1(O)[C@H]2OC(=O)[C@@]1(C)O`: the IC50 worked out at 2.5 nM.
As for `C/C=C(/C)C(=O)O[C@H]1C(C)=C2[C@H]([C@@H]1OC(=O)CCCCCCC)[C@@](C)(OC(=O)CCCCCCC)C[C@H](OC(=O)CCC)[C@@]1(O)[C@H]2OC(=O)[C@@]1(C)O`, the IC50 is 16 nM.
For `C/C=C(/C)C(=O)O[C@H]1C(C)=C2[C@H]([C@@H]1OC(=O)CCCCCCC)[C@@](C)(OC(=O)c1ccccc1)C[C@H](OC(=O)CCC)[C@@]1(O)[C@H]2OC(=O)[C@@]1(C)O`, the IC50 was 15.6 nM.
The result for `C/C=C(/C)C(=O)O[C@H]1C(C)=C2[C@H]([C@@H]1OC(=O)CCCCCCC)[C@@](C)(OC(=O)c1ccc(-c3ccccc3)cc1)C[C@H](OC(=O)CCC)[C@@]1(O)[C@H]2OC(=O)[C@@]1(C)O` reads above 70 nM; that for `C/C=C(/C)C(=O)O[C@H]1C(C)=C2[C@H]([C@@H]1OC(=O)CCCCCCC)[C@@](C)(OC(=O)Cc1ccc(-c3ccccc3)cc1)C[C@H](OC(=O)CCC)[C@@]1(O)[C@H]2OC(=O)[C@@]1(C)O`, 27 nM; that for `C/C=C(/C)C(=O)O[C@H]1C(C)=C2[C@H]([C@@H]1OC(=O)c1ccccc1)[C@@](C)(OC(C)=O)C[C@H](OC(=O)CCC)[C@@]1(O)[C@H]2OC(=O)[C@@]1(C)O`, 1.6 nM.
Next, `C/C=C(/C)C(=O)O[C@H]1C(C)=C2[C@H]([C@@H]1OC(=O)CCCCCCC)[C@@](C)(OC(=O)CCC)C[C@@H]1OC(C)(C)O[C@]3(C)C(=O)O[C@@H]2[C@]13OC(=O)CCC`: above 70 nM.
Take `C/C=C(/C)C(=O)O[C@H]1C(C)=C2[C@H]([C@@H]1OC(=O)CCCCCCC)[C@@](C)(OC(=O)CCC)C[C@@H]1OC(C)(C)O[C@]3(C)C(=O)O[C@@H]2[C@]13O`: the 50% inhibitory concentration (IC50) was determined as 19 nM.
Turning to `C/C=C(/C)C(=O)O[C@H]1C(C)=C2[C@H]([C@@H]1OC(=O)CCCCCCC)[C@@](C)(OC(=O)CCC)C[C@H](OC(=O)CCC)[C@@]1(O)[C@H]2OC(=O)[C@@]1(C)OC(=O)CCC`, the IC50 was 11.1 nM.
On to `CCCCCCCC(=O)O[C@H]1[C@H]2C(=C(C)[C@@H]1O)[C@@H]1OC(=O)[C@@](C)(O)[C@@]1(O)[C@@H](OC(=O)CCC)C[C@]2(C)OC(C)=O`, for which the IC50 was above 70 nM.
With `CCCCCCCC(=O)O[C@H]1[C@H]2C(=C(C)[C@@H]1OC(=O)c1ccccc1)[C@@H]1OC(=O)[C@@](C)(O)[C@@]1(O)[C@@H](OC(=O)CCC)C[C@]2(C)OC(C)=O`, the IC50 is 0.8 nM.
For `CCCCCCCC(=O)O[C@H]1[C@H]2C(=C(C)[C@@H]1OC(=O)c1cccc(C)c1)[C@@H]1OC(=O)[C@@](C)(O)[C@@]1(O)[C@@H](OC(=O)CCC)C[C@]2(C)OC(C)=O`, the IC50 was determined as 9 nM.
As to `CCCCCCCC(=O)O[C@H]1[C@H]2C(=C(C)[C@@H]1OC(=O)Cc1ccc(-c3ccccc3)cc1)[C@@H]1OC(=O)[C@@](C)(O)[C@@]1(O)[C@@H](OC(=O)CCC)C[C@]2(C)OC(C)=O`, the IC50 is 18 nM.
On to `CCCCCCCC(=O)O[C@H]1[C@H]2C(=C(C)[C@@H]1OC(=O)c1ccccc1-c1ccccc1)[C@@H]1OC(=O)[C@@](C)(O)[C@@]1(O)[C@@H](OC(=O)CCC)C[C@]2(C)OC(C)=O`, for which the IC50 stood at 3 nM.
With `CCCCCCCC(=O)O[C@H]1[C@H]2C(=C(C)[C@@H]1OC(=O)c1ccc(C)cc1)[C@@H]1OC(=O)[C@@](C)(O)[C@@]1(O)[C@@H](OC(=O)CCC)C[C@]2(C)OC(C)=O`, the IC50 was 44 nM.
As to `CCCCCCCC(=O)O[C@H]1[C@H]2C(=C(C)[C@@H]1OC(=O)c1ccc(-c3ccccc3)cc1)[C@@H]1OC(=O)[C@@](C)(O)[C@@]1(O)[C@@H](OC(=O)CCC)C[C@]2(C)OC(C)=O`, the IC50 was above 70 nM.
For the compound `C/C=C(/C)C(=O)O[C@H]1C(C)=C2[C@H]([C@@H]1OC(=O)CCCCCCC)[C@@](C)(OC(C)=O)C[C@H](O)[C@@]1(O)[C@H]2OC(=O)[C@@]1(C)O` [DEBUTANOYLTHAPSIGARGIN], the IC50 was 10 nM.
In the case of `C/C=C(/C)C(=O)O[C@H]1C(C)=C2[C@H]([C@@H]1OC(=O)CCCCCCC)[C@@](C)(OC(C)=O)C[C@H](OC(=O)CCC)[C@@]1(O)[C@H]2OC(=O)[C@@]1(C)O` [THAPSIGARGIN], the IC50 stood at 0.2 nM.
